Bioassay records: PubChem, Broad Institute
PGC1a Ac signal: raises PGC1a acetylation signal in U2OS cells | actives 0.21% (n = 350,000) | activation, % at 15.6 µM | AID 651723 | U2OS PGC1a acetylation AlphaScreen, overnight;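 active = every replicate reaching activation of at least 50%, whatever the mean replicate activation; inconclusive = replicates that disagree or another doubt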;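 note: hits raise the AlphaScreen acetylation signal above neutral controls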
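detection = AlphaScreen lysate read | assay system = U2OS cells expressing flag-PGC1a plus GCN5 | input = 7000 cells/well | dosing = one concentration | times = compound overnight at 37 °C, each detection step 1 h RT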
Hep G6PC suppr: PGC-1a acetylation activators affecting G6PC expression in hepatocytes | G6PC suppression (normalized activity, % of positive control; higher = more suppression), % at 26 µM | 240 tested, under 10 active | shares compounds with PGC1a Ac signal | primary mouse hepatocytes, G6PC mRNA qPCR, forskolin;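 active = dose curves showing G6PC suppression whose half-maximal dose is at most twice the top valid dose; inconclusive = flat curves with moderate negative activity, or unreliable fits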;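 note: G6PC expression relative to GAPDH housekeeping gene as delta delta Ct; 0% = median of neutral control wells and 100% = median of positive control wells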
Hep PCK1 suppr: PGC-1a acetylation activators affecting PCK1 expression in hepatocytes; shares compounds with PGC1a Ac signal; primary mouse hepatocytes, PCK1 mRNA qPCR, forskolin-stimulated; PCK1 expression decrease, unspecified at 26 µM; 230 tested, under 10 active;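 active = compounds lowering PCK1 expression whose fitted half-maximal concentration is at most twice the top tested dose; inconclusive = flat fit with moderate opposite-direction effect, or poor fit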;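 note: values are delta delta Ct of PCK1 relative to GAPDH; higher delta delta Ct means lower PCK1 expression so positive values indicate hits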
PGC1a hep suppr: PGC-1a acetylation activator altering hepatocyte PGC-1a expression; shares compounds with PGC1a Ac signal; primary mouse hepatocytes, PGC-1a mRNA qPCR, forskolin; top dose 26 µM; AID 743467; 240 tested, under 10 active; max activity (PGC-1a expression decrease), %;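 active = compound lowering PGC-1a expression with fitted half-maximal concentration at most twice its top tested dose; inconclusive = flat curve with moderate opposite-direction effect, or poor fit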;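 note: 0% = neutral control wells median and 100% = positive control wells median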
The depositor's hits bear a star; i = inactive; ? = inconclusive; nt = no result given; [ ] = another dose, or the depositor's remark. A selection follows.

SMILES	PGC1a Ac signal	Hep G6PC suppr	Hep PCK1 suppr	PGC1a hep suppr
CC1(Cc2ccc(Cl)cc2)C(=O)Nc2ccc(-c3cccnc3)cc21 (stereo unspecified)	-45.9	nt	nt	nt
O=C(Cc1cccc(NC(=O)C2CCN(C(=O)c3ccccc3)CC2)c1)Nc1cccc(C(=O)N2CCCCC2)c1	-41.5	nt	nt	nt
C[C@@H]1CCCCO[C@H](CN(C)Cc2ccc(C(F)(F)F)cc2)[C@H](C)CN([C@H](C)CO)C(=O)c2cc(NC(=O)Cc3ccccc3)ccc2O1	-41.8	nt	nt	nt
CC(C)CC(=O)/C(=C\c1ccc(Cl)cc1Cl)n1cncn1	-60.3	nt	nt	nt
C[C@@H]1CN([C@@H](C)CO)C(=O)c2cc(NC(=O)c3ccncc3)ccc2O[C@@H](C)CCCCO[C@@H]1CN(C)Cc1ccncc1	-46.2	nt	nt	nt
COCCNC(=O)CCc1c(C)nc2c(c(C)nn2-c2ccc(C)c(C)c2)c1C	-78.1	nt	nt	nt
CCN(CC)c1ccc(N)cc1S(=O)(=O)Nc1ccccc1OC	56.6*	-9.5	79.3	25.5
Cc1ccc(NC(=O)c2c(C(F)(F)F)nn(C)c2SCc2ccc(Cl)cc2)cc1C	?	13.6[8 µM]	249	139.2
CCc1nnc(N/N=C/c2ccccc2Cl)n1N	-72.1	nt	nt	nt
Cc1c(C(=O)OCC(=O)c2c(N)n(CC(C)C)c(=O)n(C)c2=O)oc2ccccc12	63.6*	66.2	80.7	9.5
O=C(CCl)N=c1sccn1Cc1ccccc1Cl	-52.3	nt	nt	nt
Cc1cccc(N2C(=O)C(Cl)=C(N3CCOCC3)C2=O)c1	-81.3	nt	nt	nt
OC(CN1c2ccccc2Sc2ccccc21)Cn1nnc2ccccc21 (stereo unspecified)	75.8*	nt	44.3	14.8
O=C(O)c1ccc2c(c1)OCCCO2	-44.2	nt	nt	nt
CCCCCOC(=O)Cc1c(O)c2ccccc2n(C)c1=O	-42.8	-30.1	-15.6	-27.3
COCCCNC(=S)Nc1cc(C)c(C)cc1C	-75.0	nt	nt	nt
Cc1ccc(-n2c(O)c(C=NC3CCS(=O)(=O)C3)c3ccccc3c2=O)c(C)c1 (stereo unspecified)	-56.9	nt	nt	nt
COc1ccc(CN(CCC(C)C)S(=O)(=O)c2ccccc2Br)cc1	74.0*	nt	50.8	99.4
CCCn1c(-c2ccccc2)cc(SC)c(C#N)c1=O	-92.8	nt	nt	nt
O=C1C(N2CCOCC2)=C(n2nnc3ccccc32)C(=O)c2ccccc21	-61.3	nt	nt	nt
CC1(Cc2ccc(Cl)cc2)C(=O)Nc2c(Cl)ccc(Cl)c21 (stereo unspecified)	80.4*	-63.5	nt	?
COc1ccccc1CNC(=O)C[C@@H]1CC[C@@H]2[C@H](COC[C@H](O)CN2C(=O)Nc2ccc(Cl)cc2)O1	-56.1	nt	nt	nt
Cc1ccc(S(=O)(=O)N/N=C/c2c[nH]c3ccccc23)cc1	-104.5	nt	nt	nt
CN(C)C(=O)C[C@H]1CC[C@H](NC(=O)C2CCC2)[C@@H](CO)O1	-44.4	nt	nt	nt
O=C(Cc1cccc(NC(=O)C2CCCN(C(=O)c3ccccc3)C2)c1)Nc1cccc(C(=O)N2CCOCC2)c1 (stereo unspecified)	-40.5	nt	nt	nt
SMILES	PGC1a Ac signal	Hep G6PC suppr	Hep PCK1 suppr	PGC1a hep suppr
Cc1ccc2oc(-c3ccc(NC(=O)c4cccnc4)cc3)nc2c1	73.3*	5.5	-6.97	82.7
C[C@@H]1CN([C@@H](C)CO)C(=O)c2cccc(NC(=O)Nc3ccccc3)c2O[C@H]1CN(C)S(=O)(=O)c1cccs1	-54.4	nt	nt	nt
C[C@@H]1CN([C@H](C)CO)C(=O)CCCn2nncc2CO[C@@H]1CN(C)S(=O)(=O)c1cn(C)cn1	-100.7	nt	nt	nt
COc1ccc2c3c([nH]c2c1)[C@@H](CO)N(C(=O)c1ccccc1)CC31CCN(S(=O)(=O)c2cccs2)CC1	-50.6	nt	nt	nt
CCN1CCN(c2nnc(-c3ccccc3)c3ccccc23)CC1	-45.7	nt	nt	nt
CN1/C(=C\C(=O)c2cccc(S(=O)(=O)N3CCCCC3)c2)C(C)(C)c2ccccc21	-40.5	nt	nt	nt
O=C(Nc1ccccc1-c1ccccc1)NC1CC2CCCC(C1)N2Cc1ccc(F)cc1 (stereo unspecified)	-42.2	nt	nt	nt
Cc1nn(CC(=O)Nc2ccc(C(C)C)cc2)c(C)c1[N+](=O)[O-]	-43.2	nt	nt	nt
Cc1ccc2oc(Nc3nc(C)c(C)c(C)n3)nc2c1	-40.8	nt	nt	nt
C=C1CCN(c2ccc(C(=O)NCc3ccccc3)cc2[N+](=O)[O-])CC1	-43.9	nt	nt	nt
CCOC(=O)c1c(NC(=O)c2ccoc2C)sc2c1CCC2	-57.4	nt	nt	nt
O=C(C1CCC1)N1CCN(S(=O)(=O)c2ccccc2)CC1	?	11.1	1.22	118.5
c1ccc(-c2c(-c3ccccc3)n(Cc3ccco3)c3ncnc(NCCCn4ccnc4)c23)cc1	125.5*	266.6[8 µM]	216	88.3
N#Cc1c(-c2ccccc2)c(-c2ccccc2)nn(CC(=O)NNC(=O)Nc2ccc(Cl)cc2)c1=O	-40.0	nt	nt	nt
COc1ccc(-c2[nH]ncc2-c2ccc3c(c2)OCCO3)c(O)c1	-53.1	nt	nt	nt
Cc1ccc(-c2cnc3c(c2)C(=O)N([C@@H](C)CO)C[C@@H](C)[C@H](CN(C)C)O3)cc1	-109.0	nt	nt	nt
CO[C@@H]1CN(C)C(=O)c2ccc(NC(=O)Nc3c(C)noc3C)cc2OC[C@H](C)N(CC2CC2)C[C@@H]1C	-100.7	nt	nt	nt
N#C[C@@H]1[C@@H](c2ccc(-c3ccccc3)cc2)[C@@H](CO)N1C(=O)Cc1ccncc1	-63.3	nt	nt	nt
COc1ccc(S(=O)(=O)NNC(=O)c2csc(-n3nc(C)cc3C(F)(F)F)n2)cc1	-53.8	29.3	-10.3	122.5
COc1ccc(C(C)(O)c2nc(-c3ccc(S(C)(=O)=O)cc3)cs2)cc1 (stereo unspecified)	?	-43.2	16.2	49.1
CC1CCN(S(=O)(=O)c2ccc(Oc3ccc([N+](=O)[O-])cc3)cc2)CC1	-53.9	nt	nt	nt
COCCCNC(=O)c1ccc(Cn2c(=O)c3ccccc3n(Cc3ccccc3C)c2=O)cc1	-52.2	nt	nt	nt
CCOC(=O)CNS(=O)(=O)c1cc(-c2nnc(Nc3ccc4c(c3)OCO4)c3ccccc23)ccc1C	168.3*	84.6	120	92.2
O=C1C=CC(=O)c2c(O)c(N3CCN(CCO)CC3)c(Cl)c(O)c21	-50.5	nt	nt	nt
C[C@@H]1CN([C@H](C)CO)C(=O)c2cc(-c3ccccc3)cnc2O[C@@H]1CN(C)C(=O)Cc1ccccc1	-42.0	nt	nt	nt
SMILES	PGC1a Ac signal	Hep G6PC suppr	Hep PCK1 suppr	PGC1a hep suppr
CCCNC(=O)Nc1ccc2c(c1)C(=O)N(C)C[C@H](OC)[C@H](C)CN(CC1CCCC1)[C@@H](C)CO2	-43.9	nt	nt	nt
O=C(NCc1ccccc1)N1CCC(n2cnc3cc(F)ccc32)CC1	137.6*	nt	1.3	43.1
CC(=O)c1cc(-c2ccccc2)n(CCC(=O)NC2CCCCC2)c1C	?	-15.6	18	35.1
Cn1c(C(C#N)C(=O)c2sc3ccccc3c2Cl)nc2ccccc21 (stereo unspecified)	-49.8	nt	nt	nt
CO[C@@H]1CN(C)C(=O)c2cc(NC(C)=O)ccc2OC[C@H](C)N(C(=O)c2cccnc2)C[C@H]1C	-48.6	nt	nt	nt
CC(NC1c2ccccc2-c2ccccc21)c1ccccc1 (stereo unspecified)	-40.1	nt	nt	nt
O=C(/C=C/c1ccccc1)CC(O)(c1ccccc1)C(F)(F)C(F)F (stereo unspecified)	-42.5	nt	nt	nt
O=C(Nc1cccc(OC(F)(F)F)c1)c1ccc(-c2cccnc2)c2ccoc12	58.7*	nt	nt	nt
Cc1cc(C)nc(NS(=O)(=O)c2ccc(NC(=O)Nc3ccccc3)cc2)n1	-96.8	nt	nt	nt
Nc1nn(-c2ccccc2)nc1C(=O)OCc1ccccc1	-72.5	nt	nt	nt
N#Cc1cccc(C(c2nnnn2C2CCCC2)N2CCCCCC2)c1 (stereo unspecified)	?	32.5	231	92.3
CC1=CCC2C(=O)N(c3cccc(C(=O)NCc4ccccc4)c3)C(=O)C2C1 (stereo unspecified)	-63.2	nt	nt	nt
O=C(CC(C(=O)O)c1c[nH]c2ccccc12)c1ccccc1 (stereo unspecified)	-81.2	nt	nt	nt
CCn1c(CSc2nnc3ccccn23)nc2cc(C(=O)O)ccc21	-47.5	nt	nt	nt
